Results as given in ChEMBL document CHEMBL4513216, “Probing the Open Global Health Chemical Diversity Library for Multistage-Active Starting Points for Next-Generation Antimalarials” (ACS Infect Dis, 2020).

assay: Toxicity liver stage against HepG2, at 10uM; format: cell-based; design: test concentration 10 uM, cell line HepG2-A16-CD81EGFP; settings: human, HepG2-A16-CD81EGFP cells; read-out: INHIBITION
In short: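 Uninfected HepG2-A16-CD81EGFP cells, 3 × 10^3 per well, 1536-well, plated on prespotted compound at 10 μM final, parasite-free screening media added to match infected plates; puromycin 10 μM positive, DMSO 0.5% negative; run in parallel with 48 h PbLuc assay at 37 °C, 5% CO2; viability by CellTiter-Glo luminescence, normalized to controls.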

SMILES	cytotoxicity at 10 µM [%]
Cc1ccsc1C(=O)NC1CCS(=O)(=O)c2ccccc21 (centres undefined)	2.93
CC(=O)N1CC[C@H](c2nc3cc(F)ccc3o2)C1	0.835
CC(C)(C)CN[C@@H]1CO[C@H](CNC(=O)Nc2ccccc2)[C@H]1O	6.98
O=C(NC[C@H]1C[C@@H]2CCN1C[C@@H]2CN1CCOCC1)Nc1ccsc1	1.03
CN(C)C(=O)CN1CCC2(CC1)CC(=O)c1ccc3ccccc3c1O2	6.17
COC(=O)CN1Cc2cc3c(cc2NCCC1=O)OCO3	-8.1
CC(C)COC(=O)N1CC(=O)N(CCc2ccccc2)CC(O)C1 (centres undefined)	-16.6
O=S(=O)(NCC1(O)CCOCC1)c1c(F)cccc1F	-4.97
CC(=O)N(C)CC(=O)Nc1cnc(-n2ccnc2)nc1	-9.69
O=C(Cn1ccc2ccccc21)N1CCC(Oc2cnccn2)CC1	4.61
O=C(Cn1c(=O)oc2ccccc21)NCC1(O)CCc2ccccc2C1 (centres undefined)	5.37
c1ccc(CN2CCN3C[C@H](Oc4cccnc4)C[C@H]3C2)nc1	6.59
CC(C)Nc1ccc2nc(C3CCNCC3)nn2c1	-6.75
COCC(=O)N1CCC2(CC1)CC(c1cnn(C)c1)C(=O)N2 (centres undefined)	7.25
COCc1nc2nc(O)c3c(n2n1)NC(=O)CC3c1ccc(SC)cc1 (centres undefined)	1.22
COc1ccc(C2=C(C)C(N3CCc4ccccc43)=NS2(=O)=O)cc1	-4.66
Fc1cccc(Cc2cncc(C3CCCN3C3CCOCC3)n2)c1 (centres undefined)	-0.685
Cc1ccnn1CCNC(=O)C1CCN(S(=O)(=O)c2ccc(F)cc2)C1 (centres undefined)	-32
Cc1noc2nc(C3CCCN(Cc4cccnc4)C3)cc(C(F)F)c12 (centres undefined)	-30.3
Cc1cc(-c2cnc(NC3CCCC3)nc2-c2ccoc2)on1	-20.9
Cc1ccc([C@]2(O)CC[C@H]3CN(Cc4cccnc4)C[C@H]32)nc1	-12.6
COc1ccc(OC)c(CN2CCC(c3cc(O)nc(C)n3)C2)c1 (centres undefined)	-15

SMILES	cytotoxicity at 10 µM [%]
CCc1nnsc1C(=O)NCc1nnc2n1CCCCC2	0.136
O=C(CCCc1nc2ccccc2[nH]1)N1CCCC1c1ccccn1 (centres undefined)	0.219
COc1cc(C(C)=O)ccc1OCC(=O)c1cccn1C	13.6
CC(C)COCCNC1CCN(c2ccccn2)CC1	-2.12
O=C(CNc1cc(-n2cnnn2)ccc1F)Nc1ccccc1Cl	11.7
O=C(NCCCN1CCOCC1)c1ccc(-c2ccccc2)[nH]c1=O	-2.48
COc1c(CNCc2ccc(CN3CCOCC3)cc2)c(C)nn1C	-11.8
CN(C)C(=O)C1CCN(c2cncc(-n3cccn3)n2)CC1	-10.9
CN(CC(=O)Nc1ccncc1)CC1CCCN1c1cccnn1 (centres undefined)	-2.01
CCN(CC1CN(Cc2nccn2CC)CCO1)c1cccnn1 (centres undefined)	-0.31
COc1ccccc1OCC(=O)Nc1ncccc1C	0.464
CCc1noc(C(C)N(C)CC(=O)Nc2cccc(C)c2C)n1 (centres undefined)	6.35
Cc1ccc(S(=O)(=O)NCCCN2CCC(O)CC2)c(F)c1	4.24
CC(C)NC(=O)CNC(=O)OC(C)(C)C	9.39
CCN(C(=O)c1cc(C)nc2ccccc12)C1CC(=O)NC1=O (centres undefined)	3.04
COCCCSc1ccc(NC(=O)Nc2cn[nH]c2)cc1	2.54
CC(NC(=O)Nc1ccc(-n2cncn2)cc1)C(=O)NC(C)(C)C (centres undefined)	3.92
CC(C(=O)N1CCCCC1)N1CCN(c2nccs2)CC1 (centres undefined)	22.1
CCC(C)NS(=O)(=O)Cc1cccc(NC(=O)c2ccc[nH]2)c1 (centres undefined)	15.5
CN1CCCN(C(=O)c2nc3c(o2)CN(S(C)(=O)=O)C3)CC1	-117
CC(C)CCC(=O)N1C[C@H]2CCN[C@H]2C1	2.82
CCOc1ncnc2c1CCN(S(=O)(=O)c1ccccc1)CC2	-110

SMILES	cytotoxicity at 10 µM [%]
CCOCC1CN(S(=O)(=O)CC)Cc2nn(C)cc21 (centres undefined)	-111
Cn1cccc1C(=O)N1C[C@@H](OCc2cccnc2)[C@H]2OCCC[C@H]21	7.06
Cc1ccc(C(=O)N2C[C@@H](OCC3CCOCC3)[C@H]3OCCC[C@H]32)o1	-3.55
CC(=O)Nc1nc2c(s1)C1(CCCC1)Nc1ccccc1S2	-9.99
CN1CCCN(c2nccc(-c3c[nH]c4ccc(Br)cc34)n2)CC1	-9.99
O=C(c1ccc2nccnc2c1)N1CCN(CCO)[C@@H]2CS(=O)(=O)C[C@@H]21	-10.4
O=C(Cc1ccc(O)c(F)c1)N1CCC2(CCNCC2)CC1	-7.43
CCOc1ccc(-c2ccnc(COc3ccccc3)n2)cc1C(=O)O	-1.84
Cc1nc2cc(NC(=O)Cn3ncc(N4CCCC4)cc3=O)ccc2s1	2.01
Cc1nc(N(C)C)nc(N(C)CCc2ccncc2)c1C	1.37
CO[C@H]1C[C@@H](O)C12CCN(Cc1nc(C(F)(F)F)no1)CC2	-4.7
C[C@@H]1CN(CCC(=O)NCc2ccccc2Cl)CC[C@@]1(O)C1CCC1	-3.21
COc1ccc(C(O)C(=O)N2CCC(c3nccn3C(C)C)CC2)cc1 (centres undefined)	-0.355
CC(C)c1nc(CN(C)C(=O)c2ccccc2C2CCNC2)cs1 (centres undefined)	4.46
C=C(C)COc1ccccc1C(=O)NCCc1cc(O)nc(C)n1	-0.355
CN1CC2(CCN(C(=O)Cc3ccc(O)c(F)c3)CC2)CC1=O	1.87
O=C(O)C1c2nc[nH]c2CCN1CC(c1ccccc1)c1ccccc1 (centres undefined)	-7.97
COCc1noc(Cn2c(C)cc(C(F)(F)F)cc2=O)n1	2.65
O=C(c1ccc(S(=O)(=O)NCc2ccon2)cc1)N1CCNCC1	2.59
CCn1c(CC2CCN(S(=O)(=O)c3cccs3)CC2)nn(C)c1=O	3.63
COCCCN1CC2(CCN(Cc3cc(C(C)C)no3)CC2)CC1=O	-3.79
CN(C)C(=O)c1noc2c1CN(C(=O)CCCN1CCCCC1)CC2	-10.5

SMILES	cytotoxicity at 10 µM [%]
CCC(O)c1nc2c([nH]1)CC(C)(C)CNC2=O (centres undefined)	9.55
CCCN(Cc1nccn1C)C(=O)c1cnn[nH]1	-1.21
Cc1cccc2cc(C(=O)N3CCN(S(=O)(=O)N(C)C)CC3)n(C)c12	7.39
CCn1cc(-c2n[nH]c(=O)n2-c2ccc(OC)c(OC)c2)c(C)n1	-9.91
CCc1cn[nH]c1C1CCCN(C(=O)c2cc(C#N)c(=O)[nH]c2C)C1 (centres undefined)	-1.3
COc1ccccc1Oc1ncccc1CNC(=O)C1COC(=O)N1 (centres undefined)	-6.01
Cc1cc(NCCS(C)(=O)=O)nc2cc3c(cc12)CCC3	8.05
Cc1nn(C)cc1CNCc1ccc(N(C)C)cc1	-11.9
Cc1nc(CN2CCCC(NCc3ccc4ccccc4c3)C2)no1 (centres undefined)	-0.375
CCc1noc(CNc2ccc(C(=O)N3CCCC3)cc2C)n1	-8.25
Cc1ccc(-c2nc(C(=O)NCC3CCOC3)cs2)cc1 (centres undefined)	-8.32
O=C(C1CCOC1)N1CCN(Cc2ccc3c(c2)CCO3)CC1 (centres undefined)	0.28
OCCn1nccc1C1CCN(CCOc2ccccc2)CC1	-0.121
O=C1COc2cc(C(=O)NS(=O)(=O)c3ccc(F)c(F)c3)ccc2N1	-2.34
O=C(c1csc(-c2ncccn2)n1)N1CCCC1Cn1cccn1 (centres undefined)	0.533
CC(C)(C)C(=O)NCCC(=O)N1CCC(Nc2cccnn2)CC1	-4.11
O=C(c1ccc(N2CCOCC2)cc1)N1CCCC(n2ccnc2)C1 (centres undefined)	-6.78
COc1cc(/C=C/c2ncc(C(=O)O)s2)cc(Cl)c1OC	8.01
Cc1cnc(C(=O)N2CCCC(n3cncn3)C2)cn1 (centres undefined)	-2.97
COc1cccc(S(=O)(=O)CCNC2CCc3ncnn3C2)c1 (centres undefined)	2.53
CCn1cc(CN2CCCN(C(=O)c3ccoc3)CC2)cn1	-18.8
CCc1nccn1C1CCCN(C(=O)c2ccc3nncn3c2)C1 (centres undefined)	-12.7

SMILES	cytotoxicity at 10 µM [%]
Cc1nc(C)n(CC2CCCN(CCOc3cccc(C#N)c3)C2)n1 (centres undefined)	-6.53
CCc1c(C(=O)NCC(=O)OCC2CC2)cnn1-c1ccc(C)cc1	-3.81
O=C(c1cccc(OC2CCCC2)c1)N1CCCC(n2cncn2)C1 (centres undefined)	-10.3
Cc1ccc(-c2nc(CNCC3CN(C)CCO3)cs2)o1 (centres undefined)	-9.16
CN1CCC/C1=N\S(=O)(=O)c1ccc(NC(=O)c2ccc(F)cc2)cc1	-4.84
Cc1cnn(CC2CCCN2Cc2nccn2C)c1 (centres undefined)	3.54
O=C(NCC(O)CN1CCc2ccccc2C1)Nc1cccnc1 (centres undefined)	3.2
CC(C)c1nc(C2CCCN(C(=O)c3ccc4[nH]cnc4c3)C2)no1 (centres undefined)	-3.87
CCOc1ccc(CC(CNC(=O)c2ccoc2)C(N)=O)cc1 (centres undefined)	5.37
Cc1noc(C2CCCN(C(=O)c3ccc(Br)cc3F)C2)n1 (centres undefined)	-8.06
CCOC[C@H]1CC[C@H]2[C@H](CCN2C(=O)c2ccncc2F)O1	-6.96
Cc1nnc(N2CC[C@H](OCC3CC3)[C@@H](Cc3ccccc3)C2)s1	5.25
CN(C)CCN1CCC2(CC1)CN(Cc1cccnc1)C(=O)CO2	-106
COc1ncccc1CN1C[C@H]2CCN(c3ccc(C)nn3)C[C@H]2C1	4.59
Cn1cc(-c2ncc3c(c2C(=O)O)CCN(Cc2ccco2)C3)cn1	6.15
CS(=O)(=O)NCc1cnc2n1CCN(Cc1ccccn1)CC2	8.85
Cc1nc(CN2CCN(CC3CCOC3)Cc3cccnc32)cs1 (centres undefined)	11
Cc1nc(CN2Cc3nccn3CC(COCC3CC3)C2)cs1 (centres undefined)	11.3
CC(C)N1CCOCC2(CN(Cc3cccs3)CCO2)C1 (centres undefined)	3.71
Cc1noc(C)c1CN1C[C@H]2CN(Cc3cccc(F)c3)C[C@H]2C1	-114
CN(C)C(=O)CN1C[C@H]2CC[C@@H](C1)N(Cc1ccccc1C#N)C2	-0.898
